Here are results for three compounds from ChEMBL document CHEMBL5653631, “A Potent and Selective ULK1 Inhibitor Suppresses Autophagy and Sensitizes Cancer Cells to Nutrient Stress” (iScience, 2018).

Structures are written as SMILES.

Experiment [1] addresses RAC-alpha serine/threonine-protein kinase (Homo sapiens) (UniProt P31749). Kind of experiment: Inhibition of human recombinant AKT1 at 40 nM in presence of ATP by radiometric assay relative to control. In a few lines:
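Panel of 327 recombinant human kinases in radiometric activity assays, each screened in duplicate at a single inhibitor concentration; percent activity remaining relative to vehicle control, percent inhibition taken as 100 minus activity remaining.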

The target of experiment [2] is Calcium/calmodulin-dependent protein kinase type 1 (Homo sapiens) (UniProt Q14012). Briefly: Inhibition of human recombinant CaMK1a at 40 nM in presence of ATP by radiometric assay relative to control.
Sequence of Calcium/calmodulin-dependent protein kinase type 1 (Homo sapiens) (Q14012 whole entry, looked up): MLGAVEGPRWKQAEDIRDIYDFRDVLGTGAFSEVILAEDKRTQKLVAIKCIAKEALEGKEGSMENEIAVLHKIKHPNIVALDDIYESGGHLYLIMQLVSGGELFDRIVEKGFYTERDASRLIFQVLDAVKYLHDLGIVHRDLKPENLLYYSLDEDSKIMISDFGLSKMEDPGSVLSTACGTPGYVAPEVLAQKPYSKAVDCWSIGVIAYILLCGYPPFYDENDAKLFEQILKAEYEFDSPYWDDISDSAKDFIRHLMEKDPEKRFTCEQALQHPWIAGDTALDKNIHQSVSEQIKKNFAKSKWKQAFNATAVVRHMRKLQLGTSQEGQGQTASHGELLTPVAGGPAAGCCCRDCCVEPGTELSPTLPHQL
Experiment [3] deals with Interleukin-1 receptor-associated kinase 1 (Homo sapiens) (UniProt P51617). Briefly: Inhibition of human recombinant IRAK1 at 40 nM related to control ULK1.
Sequence of Interleukin-1 receptor-associated kinase 1 (Homo sapiens) (P51617 whole entry, looked up): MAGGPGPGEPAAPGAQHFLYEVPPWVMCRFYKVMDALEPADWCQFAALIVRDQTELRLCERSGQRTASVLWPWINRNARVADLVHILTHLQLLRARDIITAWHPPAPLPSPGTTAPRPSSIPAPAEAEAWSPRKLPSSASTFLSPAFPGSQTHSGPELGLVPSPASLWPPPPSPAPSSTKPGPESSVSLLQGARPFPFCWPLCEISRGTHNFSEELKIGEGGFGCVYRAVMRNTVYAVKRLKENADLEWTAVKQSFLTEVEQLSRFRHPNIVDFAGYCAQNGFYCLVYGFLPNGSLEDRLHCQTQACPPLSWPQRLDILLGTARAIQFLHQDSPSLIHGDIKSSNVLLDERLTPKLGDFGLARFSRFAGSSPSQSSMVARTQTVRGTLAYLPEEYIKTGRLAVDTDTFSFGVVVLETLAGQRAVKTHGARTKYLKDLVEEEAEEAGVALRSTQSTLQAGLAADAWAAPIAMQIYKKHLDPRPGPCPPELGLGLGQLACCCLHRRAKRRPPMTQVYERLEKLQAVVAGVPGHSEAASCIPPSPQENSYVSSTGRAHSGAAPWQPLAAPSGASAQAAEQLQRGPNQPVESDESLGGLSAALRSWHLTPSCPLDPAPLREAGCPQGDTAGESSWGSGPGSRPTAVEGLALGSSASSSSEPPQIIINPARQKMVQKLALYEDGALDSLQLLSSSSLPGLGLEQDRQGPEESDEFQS
Experiment [4] concerns the target T1, MAP kinase-activated protein kinase 5 (Homo sapiens) (UniProt Q8IW41).
T1 sequence (whole entry): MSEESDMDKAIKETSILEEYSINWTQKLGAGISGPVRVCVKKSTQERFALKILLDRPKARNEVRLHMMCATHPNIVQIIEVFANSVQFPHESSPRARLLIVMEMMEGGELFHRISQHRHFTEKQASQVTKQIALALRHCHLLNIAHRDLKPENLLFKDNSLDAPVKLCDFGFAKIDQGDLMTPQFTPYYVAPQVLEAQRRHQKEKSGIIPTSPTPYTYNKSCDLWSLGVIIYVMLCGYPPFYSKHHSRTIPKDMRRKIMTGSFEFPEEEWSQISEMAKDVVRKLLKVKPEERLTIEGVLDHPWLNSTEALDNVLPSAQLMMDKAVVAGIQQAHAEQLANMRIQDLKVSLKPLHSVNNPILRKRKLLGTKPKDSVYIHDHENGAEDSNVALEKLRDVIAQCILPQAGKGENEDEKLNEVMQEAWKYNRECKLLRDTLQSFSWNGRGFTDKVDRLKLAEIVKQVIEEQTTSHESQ
Kind of experiment: Inhibition of human recombinant MAPKAPK5 at 40 nM related to control ULK1.

Experiment [5] addresses Focal adhesion kinase 1 (Homo sapiens) (UniProt Q05397). Briefly: Inhibition of human recombinant FAK at 500 nM in presence of ATP by radiometric assay relative to control.
The target in experiment [6] is Rho-associated protein kinase 2 (Homo sapiens) (UniProt O75116). Kind of experiment: Inhibition of human recombinant ROCK2 at 500 nM related to control ULK1.
Sequence of Rho-associated protein kinase 2 (Homo sapiens) (O75116 whole entry, looked up): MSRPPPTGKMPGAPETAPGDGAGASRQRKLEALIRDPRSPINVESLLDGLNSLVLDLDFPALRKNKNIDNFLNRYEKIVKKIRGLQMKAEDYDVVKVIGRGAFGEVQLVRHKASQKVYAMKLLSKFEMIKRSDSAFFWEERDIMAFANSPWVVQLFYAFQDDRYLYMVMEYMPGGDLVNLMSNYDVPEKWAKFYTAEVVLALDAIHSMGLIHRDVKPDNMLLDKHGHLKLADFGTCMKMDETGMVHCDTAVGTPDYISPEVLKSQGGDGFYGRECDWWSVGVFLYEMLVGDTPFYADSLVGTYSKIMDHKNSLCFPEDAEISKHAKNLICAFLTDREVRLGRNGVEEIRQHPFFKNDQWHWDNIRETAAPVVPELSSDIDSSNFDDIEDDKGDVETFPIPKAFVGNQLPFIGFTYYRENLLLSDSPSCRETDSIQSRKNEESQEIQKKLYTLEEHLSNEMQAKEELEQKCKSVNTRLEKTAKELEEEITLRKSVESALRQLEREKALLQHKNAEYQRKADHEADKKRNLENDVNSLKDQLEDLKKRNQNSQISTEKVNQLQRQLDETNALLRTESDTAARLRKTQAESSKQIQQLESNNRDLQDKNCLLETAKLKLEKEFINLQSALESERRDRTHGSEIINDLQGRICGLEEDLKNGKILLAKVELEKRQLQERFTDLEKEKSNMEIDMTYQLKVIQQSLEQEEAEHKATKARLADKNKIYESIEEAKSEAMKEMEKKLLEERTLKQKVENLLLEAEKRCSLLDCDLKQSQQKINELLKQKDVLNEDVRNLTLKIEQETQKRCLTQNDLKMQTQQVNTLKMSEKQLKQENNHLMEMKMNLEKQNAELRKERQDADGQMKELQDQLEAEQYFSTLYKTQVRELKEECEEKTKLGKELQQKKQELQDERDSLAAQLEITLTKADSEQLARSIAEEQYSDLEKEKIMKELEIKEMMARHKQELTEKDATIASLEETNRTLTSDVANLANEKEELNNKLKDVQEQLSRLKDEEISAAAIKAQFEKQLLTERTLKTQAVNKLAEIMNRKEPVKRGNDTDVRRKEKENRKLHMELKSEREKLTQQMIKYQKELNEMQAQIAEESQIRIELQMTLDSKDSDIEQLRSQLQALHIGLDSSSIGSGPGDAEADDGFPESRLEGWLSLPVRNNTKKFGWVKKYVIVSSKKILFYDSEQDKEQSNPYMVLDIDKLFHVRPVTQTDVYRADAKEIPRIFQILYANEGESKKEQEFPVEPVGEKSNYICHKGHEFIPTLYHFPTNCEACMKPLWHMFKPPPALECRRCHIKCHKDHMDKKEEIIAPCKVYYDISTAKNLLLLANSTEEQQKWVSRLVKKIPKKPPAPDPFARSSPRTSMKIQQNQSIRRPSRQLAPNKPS
The target in experiment [7] is TRAF2 and NCK-interacting protein kinase (Homo sapiens) (UniProt Q9UKE5). Kind of experiment: Inhibition of human recombinant TNIK at 500 nM related to control ULK1.
In experiment [8] the target is T2, Serine/threonine-protein kinase Nek9 (Homo sapiens) (UniProt Q8TD19).
T2 sequence (whole entry): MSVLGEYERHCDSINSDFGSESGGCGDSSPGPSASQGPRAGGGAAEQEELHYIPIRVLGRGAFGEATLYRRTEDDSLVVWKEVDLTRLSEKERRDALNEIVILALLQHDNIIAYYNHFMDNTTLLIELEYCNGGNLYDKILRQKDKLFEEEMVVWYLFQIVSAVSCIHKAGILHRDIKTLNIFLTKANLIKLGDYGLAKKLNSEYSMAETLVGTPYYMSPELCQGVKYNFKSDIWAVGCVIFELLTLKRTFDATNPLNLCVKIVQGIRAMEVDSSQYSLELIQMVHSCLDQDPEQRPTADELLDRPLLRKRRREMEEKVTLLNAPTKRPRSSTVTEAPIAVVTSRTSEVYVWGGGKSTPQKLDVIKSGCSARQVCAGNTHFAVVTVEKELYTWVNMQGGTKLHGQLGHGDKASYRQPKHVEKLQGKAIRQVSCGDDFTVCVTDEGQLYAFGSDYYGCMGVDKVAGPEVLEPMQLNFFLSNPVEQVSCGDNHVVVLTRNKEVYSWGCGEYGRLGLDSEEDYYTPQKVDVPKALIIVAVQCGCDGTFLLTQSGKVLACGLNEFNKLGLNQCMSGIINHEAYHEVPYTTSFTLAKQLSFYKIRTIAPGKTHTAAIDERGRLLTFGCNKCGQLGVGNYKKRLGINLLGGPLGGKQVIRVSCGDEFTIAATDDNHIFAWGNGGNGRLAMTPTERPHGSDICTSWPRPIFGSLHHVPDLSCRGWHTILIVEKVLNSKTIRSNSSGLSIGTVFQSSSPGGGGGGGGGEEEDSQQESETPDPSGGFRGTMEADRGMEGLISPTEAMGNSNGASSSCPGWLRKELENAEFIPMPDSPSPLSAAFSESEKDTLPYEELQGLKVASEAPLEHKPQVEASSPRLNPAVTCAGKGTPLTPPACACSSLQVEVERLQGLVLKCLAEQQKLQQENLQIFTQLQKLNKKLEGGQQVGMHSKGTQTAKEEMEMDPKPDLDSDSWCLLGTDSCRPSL
Kind of experiment: Inhibition of human recombinant NEK9 at 15 nM in presence of ATP by radiometric assay relative to control.

The target of experiment [9] is Mitogen-activated protein kinase 11 (Homo sapiens) (UniProt Q15759). Briefly: Inhibition of human recombinant p38beta at 15 nM related to control ULK1.
Sequence of Mitogen-activated protein kinase 11 (Homo sapiens) (Q15759 whole entry): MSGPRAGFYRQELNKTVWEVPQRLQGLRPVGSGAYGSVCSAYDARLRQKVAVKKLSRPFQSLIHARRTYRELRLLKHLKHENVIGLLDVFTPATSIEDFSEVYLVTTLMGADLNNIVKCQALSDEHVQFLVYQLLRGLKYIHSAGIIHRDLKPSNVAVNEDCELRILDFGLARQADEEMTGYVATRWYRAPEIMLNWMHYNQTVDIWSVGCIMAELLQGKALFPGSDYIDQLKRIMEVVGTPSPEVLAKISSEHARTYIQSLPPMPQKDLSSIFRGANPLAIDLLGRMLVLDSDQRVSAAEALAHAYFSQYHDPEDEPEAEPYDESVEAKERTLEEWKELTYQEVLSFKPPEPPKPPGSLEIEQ
Experiment [10] concerns the target T3, cAMP-dependent protein kinase catalytic subunit PRKX (Homo sapiens) (UniProt P51817).
T3 sequence (whole entry): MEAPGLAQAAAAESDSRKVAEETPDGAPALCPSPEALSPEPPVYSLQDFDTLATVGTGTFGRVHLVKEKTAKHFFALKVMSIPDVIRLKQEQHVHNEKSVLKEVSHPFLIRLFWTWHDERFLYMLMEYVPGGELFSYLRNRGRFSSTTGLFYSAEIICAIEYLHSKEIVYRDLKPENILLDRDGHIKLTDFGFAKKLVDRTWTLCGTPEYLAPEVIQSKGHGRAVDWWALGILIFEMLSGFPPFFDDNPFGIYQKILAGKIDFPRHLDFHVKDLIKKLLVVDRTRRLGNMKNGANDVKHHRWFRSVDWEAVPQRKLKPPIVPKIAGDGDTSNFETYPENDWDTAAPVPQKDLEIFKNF
Kind of experiment: Inhibition of human recombinant PRKX at 15 nM related to control ULK1.

Experiment [11] concerns the target Serine/threonine-protein kinase SBK1 (Homo sapiens) (UniProt Q52WX2). Briefly: Inhibition of human recombinant SBK1 at 15 nM related to control ULK1.

Sequence of RAC-alpha serine/threonine-protein kinase (Homo sapiens) (P31749 whole entry): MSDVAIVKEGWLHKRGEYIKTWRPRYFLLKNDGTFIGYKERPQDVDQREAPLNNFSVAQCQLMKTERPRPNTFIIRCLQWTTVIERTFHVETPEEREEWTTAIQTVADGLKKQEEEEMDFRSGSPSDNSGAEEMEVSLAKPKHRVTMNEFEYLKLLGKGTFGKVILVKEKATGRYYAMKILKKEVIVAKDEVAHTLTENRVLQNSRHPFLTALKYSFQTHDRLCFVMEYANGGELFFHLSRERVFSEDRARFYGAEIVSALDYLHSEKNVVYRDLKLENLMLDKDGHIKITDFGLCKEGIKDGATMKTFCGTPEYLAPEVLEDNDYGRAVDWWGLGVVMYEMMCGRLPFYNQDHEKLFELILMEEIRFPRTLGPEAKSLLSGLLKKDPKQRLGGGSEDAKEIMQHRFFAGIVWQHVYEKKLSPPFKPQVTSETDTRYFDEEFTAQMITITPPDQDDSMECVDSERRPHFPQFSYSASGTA
Sequence of Serine/threonine-protein kinase SBK1 (Homo sapiens) (Q52WX2 whole entry): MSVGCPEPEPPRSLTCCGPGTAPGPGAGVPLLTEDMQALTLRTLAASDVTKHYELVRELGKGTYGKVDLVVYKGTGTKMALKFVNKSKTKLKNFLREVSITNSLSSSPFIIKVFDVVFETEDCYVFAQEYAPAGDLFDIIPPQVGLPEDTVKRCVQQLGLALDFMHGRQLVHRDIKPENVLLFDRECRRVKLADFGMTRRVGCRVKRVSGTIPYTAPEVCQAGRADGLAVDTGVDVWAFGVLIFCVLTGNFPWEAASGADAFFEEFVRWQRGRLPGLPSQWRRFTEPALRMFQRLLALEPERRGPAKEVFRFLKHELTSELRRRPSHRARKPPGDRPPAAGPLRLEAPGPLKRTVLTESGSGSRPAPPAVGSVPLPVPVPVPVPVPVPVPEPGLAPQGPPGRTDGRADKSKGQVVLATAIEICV
Sequence of Focal adhesion kinase 1 (Homo sapiens) (Q05397 2-1052 limits assumed): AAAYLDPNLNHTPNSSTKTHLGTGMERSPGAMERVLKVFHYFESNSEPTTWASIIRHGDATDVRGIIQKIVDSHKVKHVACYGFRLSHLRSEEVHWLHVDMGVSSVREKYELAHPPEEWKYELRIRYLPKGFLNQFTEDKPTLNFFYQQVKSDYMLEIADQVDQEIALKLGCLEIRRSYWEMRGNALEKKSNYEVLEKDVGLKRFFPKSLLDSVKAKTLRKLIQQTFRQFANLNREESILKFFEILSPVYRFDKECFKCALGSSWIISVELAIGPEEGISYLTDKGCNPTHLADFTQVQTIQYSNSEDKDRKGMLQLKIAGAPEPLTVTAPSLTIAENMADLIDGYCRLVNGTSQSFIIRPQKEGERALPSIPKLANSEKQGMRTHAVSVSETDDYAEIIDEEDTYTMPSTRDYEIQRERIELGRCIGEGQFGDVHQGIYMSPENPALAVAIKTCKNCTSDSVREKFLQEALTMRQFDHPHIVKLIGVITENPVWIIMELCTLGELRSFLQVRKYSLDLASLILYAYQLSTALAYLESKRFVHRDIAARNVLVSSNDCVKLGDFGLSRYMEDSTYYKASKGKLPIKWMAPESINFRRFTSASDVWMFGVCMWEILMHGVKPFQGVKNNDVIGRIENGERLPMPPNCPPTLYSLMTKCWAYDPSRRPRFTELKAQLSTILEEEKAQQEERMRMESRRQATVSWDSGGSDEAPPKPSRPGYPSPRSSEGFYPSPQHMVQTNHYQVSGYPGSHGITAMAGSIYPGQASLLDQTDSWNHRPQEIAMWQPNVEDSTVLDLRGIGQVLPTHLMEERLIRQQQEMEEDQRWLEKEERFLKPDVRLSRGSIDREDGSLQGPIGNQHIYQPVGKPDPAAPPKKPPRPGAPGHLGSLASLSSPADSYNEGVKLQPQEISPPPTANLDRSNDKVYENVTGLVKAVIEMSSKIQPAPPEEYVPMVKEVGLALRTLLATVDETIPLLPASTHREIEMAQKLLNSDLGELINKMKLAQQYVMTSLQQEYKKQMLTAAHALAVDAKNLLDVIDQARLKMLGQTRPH

As usually defined, the inhibition is the share of the control response that was lost under treatment. Take `O=C(N[C@@H](C1CC1)C(F)(F)F)c1cc(-c2cnn3cc(-c4ccc(F)cc4)cnc23)cs1`: the inhibition in [1] and in experiment [2] was 0% in each case. In addition, the values for the fold change (FC) in experiment [3] and in [4] were 0.1 and 0, respectively.
`CNC(=O)c1ccccc1Oc1nc(Nc2cc(OC)c(OC)c(OC)c2)ncc1Br`: in experiment [5], the inhibition amounted to 71%. Besides, the fold change (FC) amounted to 0 in experiment [6] and 0.05 in experiment [7].
Take `CC(C)[C@H](NC(=O)c1cc(-c2cnn3cc(-c4ccc(OCCN5CCCCC5)cc4)cnc23)cs1)C(F)(F)F`: the inhibition in [8] came out at 22%. In addition, the fold change (FC) in experiment [9] turned out to be 0.01; in [10] it was 0.18; in [11], 0.06.
